Results on 30 compounds are retold here after ChEMBL document CHEMBL1150782, “Strong and selective inhibitors of hepatitis B virus replication among novel N4-hydroxy- and 5-methyl-beta-L-deoxycytidine analogues” (Antimicrob Agents Chemother, 2007).

SMILES strings stand for the structures.

A short description of data set [1]: Cytotoxicity against human HL60 cells after 3 days by MTT assay. The data set is classed as cell-based. The settings on record: HL-60 cells. In outline:
(§1)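 HL-60 cells in RPMI or HepG2 cells in DMEM, seeded at 50,000 per well. Exposed for 3 days to varying compound concentrations at 37°C under humidified 5% CO2. Growth read by MTT reduction to formazan. CC50 is the concentration inhibiting growth by 50%; mean ± SD of at least three independent experiments.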
In general terms: Tetrazolium assays rely on reduction of a dye to a coloured formazan, in cell work by metabolically active cells.

Data set [2] has as its system Hepatitis B virus. As to the kind of experiment: Antiviral activity against HBV in HepG2.2.15 cells assessed as decrease in extracellular viral DNA level by RT-PCR. The settings on record: HepG2 2.2.15. The format is functional, organism-based. Summed up: (§2)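 HepG2.2.15 (HBV-transfected) cells, ~10^5 per well in DMEM with 10% FBS; compound added at various concentrations with daily medium changes. Supernatants taken at day 3, 6 or 9, cleared, proteinase K digested, and HBV DNA amplified by PCR with subgenomic primers. Products run on 1% agarose, ethidium stained and imaged, calibrated against cloned HBV genome dilutions. EC50 taken from dose-response curves as 50% reduction of medium HBV DNA.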

Data set [3] is described as follows: Cytotoxicity against human HepG2 cells after 3 days by MTT assay. The data set is classed as cell-based. Summed up: as §1
Data set [4] is described as follows: Inhibition of HBV DNA polymerase. Set-up: species or system Hepatitis B virus. Summed up: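 Endogenous polymerase assay using HBV virions purified from untreated patient serum (>10^7 GE/ml) by ultracentrifugation and a sucrose step gradient. Incubated 1 h at 37°C; [3H]dCMP incorporation counted; IC50 from inhibition curves.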
In data set [5] the test system is Hepatitis B virus. As to the kind of experiment: Antiviral activity against HBV in HepG2.2.15 cells assessed as decrease in extracellular viral DNA level at 0.1 uM by PCR. The format is functional, organism-based. To be noted: HepG2 2.2.15, TDE = time-dependent effect. Summed up: as §2
Data set [6] is described as follows: Cytotoxicity against human CEM cells. The format is cell-based. The settings on record: CCRF-CEM cells.
Data set [7] can be described thus: Inhibition of duck HBV DNA polymerase. Details: species or system Duck hepatitis B virus.
Data set [8] deals with Hepatitis B virus. As to the kind of experiment: Antiviral activity against HBV in HepG2.2.15 cells assessed as decrease in extracellular viral DNA level at 0.3 uM by PCR. The settings on record: HepG2 2.2.15, TDE = time-dependent effect. The data set is classed as functional, organism-based. Summed up: as §2
Data set [9] has as its system Hepatitis B virus. As to the kind of experiment: Antiviral activity against HBV in HepG2.2.15 cells assessed as decrease in extracellular viral DNA level at 0.5 uM by PCR. The data set is classed as functional, organism-based. To be noted: HepG2 2.2.15, TDE = time-dependent effect. In outline:
as §2

The term CC50 denotes the concentration that lowers cell viability or growth by half. A low value points to harm at low concentration. Usually EC50 stands for the concentration at which the effect is half-maximal. As a reminder, the IC50 is the concentration that gives 50% inhibition. Low readings indicate greater potency, high ones weaker potency.

On to `[N-]=[N+]=N[C@@H]1C[C@@H](n2ccc(NO)nc2=O)O[C@H]1CO`, for which the CC50 at 72 h is 2000 µM in data set [1] and 1160 µM in data set [3]. For the same compound, in the data set on Hepatitis B virus [2], the EC50 was determined as 50 µM.
Turning to `Nc1ccn([C@@H]2CS[C@H](COP(=O)(O)OP(=O)(O)OP(=O)(O)O)O2)c(=O)n1` [LAMIVUDINE TRIPHOSPHATE], the midpoint of inhibition in data set [4], the IC50, lay at 0.3 µM. That is a sub-micromolar value.
In the case of `Cc1cn([C@@H]2C[C@@H](N=[N+]=[N-])[C@H](CO)O2)c(=O)nc1N`, the CC50 at 72 h was found to be 1900 µM in [1] and 1750 µM in [3]. Further, the EC50 with Hepatitis B virus [2] is 13 µM.
Take `O=c1nc(NO)ccn1[C@@H]1C[C@@H](O)[C@H](COP(=O)(O)OP(=O)(O)OP(=O)(O)O)O1`: the IC50 in [4] was found to be 6 µM.
With `O=c1nc(NO)ccn1[C@@H]1C=C[C@H](CO)O1`, the CC50 at 72 h stood at 3500 µM in data set [1] and 2500 µM in [3]. In addition, in the data set with Hepatitis B virus [5], the Activity result was “tde”. The EC50 with Hepatitis B virus [2] came to 0.03 µM.
Compound `Cc1cn([C@@H]2C[C@@H](O)[C@H](COP(=O)(O)OP(=O)(O)OP(=O)(O)O)O2)c(=O)nc1N` displayed an IC50 in [4] of 0.9 µM.
As to `O=c1nc(NO)ccn1[C@@H]1CC(F)[C@H](CO)O1` (stereo partly specified), the CC50 at 72 h in data set [1] was determined as 4400 µM; in data set [3], 820 µM. Besides, the EC50 in the data set on Hepatitis B virus [2] stood at 25 µM.
In [4], `Cc1cn([C@@H]2C[C@@H](O)[C@H](COP(=O)(O)OP(=O)(O)OP(=O)(O)O)O2)c(=O)nc1NO` returned an IC50 of 4 µM.
`Cc1cn([C@@H]2C[C@@H](O)[C@H](CO)O2)c(=O)nc1N`: the CC50 at 72 h in data set [1] and in data set [3] was over 2000 µM throughout. For the same compound, the EC50 with Hepatitis B virus [2] turned out to be 0.9 µM.
As for `Nc1ccn([C@@H]2C=C[C@H](CO)O2)c(=O)n1`, the CC50 in [6] was 20 µM.
With `Cc1cn([C@@H]2C[C@@H](O)[C@H](CO)O2)c(=O)nc1NO`, the CC50 at 72 h in data set [1] came to 600 µM; in data set [3], 490 µM. Further, the EC50 with Hepatitis B virus [2] came to 5.04 µM.
In data set [4], `Cc1cn([C@@H]2C[C@@H](F)[C@H](COP(=O)(O)OP(=O)(O)OP(=O)(O)O)O2)c(=O)nc1N` showed an IC50 of 1.9 µM.
For the compound `Cc1cn([C@@H]2CC[C@H](CO)O2)c(=O)nc1N`, the CC50 at 72 h in data set [1] turned out to be 950 µM; in [3], 1550 µM. Also, the EC50 with Hepatitis B virus [2] was over 50 µM.
As to `O=c1nc(NO)ccn1[C@@H]1CC[C@H](CO)O1`, the CC50 at 72 h in data set [1] worked out at 1600 µM; in data set [3], 2250 µM. In the data set with Hepatitis B virus [2], the EC50 was found to be 0.55 µM.
`O=c1nc(NO)ccn1[C@@H]1CC[C@H](COP(=O)(O)OP(=O)(O)OP(=O)(O)O)O1`: the midpoint of inhibition in data set [4], the IC50, lay at 0.99 µM.
Take `Cc1cn([C@@H]2C[C@@H](O)[C@H](COP(=O)(O)OP(=O)(O)OP(=O)(O)O)O2)c(=O)[nH]c1=O` [TELBIVUDINE 5'TRIPHOSPHATE]: the results for the IC50 in [7] and in data set [4] were 1 µM and 0.46 µM, respectively.
`Nc1ccn([C@@H]2CS[C@H](CO)O2)c(=O)n1` [LAMIVUDINE]: the Activity entry with Hepatitis B virus [8] is “tde”. Also, the CC50 at 72 h in [1] stood at 1400 µM; in data set [3], 1200 µM. The EC50 in the data set with Hepatitis B virus [2] was 0.1 µM.
Regarding `Nc1ccn([C@@H]2CC[C@H](CO)O2)c(=O)n1`, the figures for the CC50 at 72 h in data set [1] and in [3] were 94 µM and 85 µM, respectively. In addition, in data set [6], the CC50 is 70 µM. For the same compound, the EC50 in the data set with Hepatitis B virus [2] turned out to be 0.2 µM.
With `O=c1nc(NO)ccn1[C@@H]1C[C@@H](O)[C@H](CO)O1`, the CC50 at 72 h in [1] is 460 µM; in data set [3] it was 545 µM. Also, the EC50 with Hepatitis B virus [2] was determined as 2.38 µM.
Turning to `Cc1cn([C@@H]2C[C@@H](N=[N+]=[N-])[C@H](COP(=O)(O)OP(=O)(O)OP(=O)(O)O)O2)c(=O)nc1N`, the half-maximal inhibitory concentration (IC50) in [4] was 0.85 µM.
As to `O=c1nc(NO)ccn1[C@@H]1CS[C@H](CO)O1`, the Activity result with Hepatitis B virus [9] is “tde”. Besides, the values for the CC50 at 72 h in data set [1] and in [3] were 1450 µM and 1320 µM, respectively. Also, the EC50 with Hepatitis B virus [2] was 0.51 µM.
Consider `O=c1nc(NO)ccn1[C@@H]1C=C[C@H](COP(=O)(O)OP(=O)(O)OP(=O)(O)O)O1`, for which, in data set [4], the IC50 was found to be 0.21 µM.
Consider `Nc1nc(=O)n([C@@H]2CS[C@H](CO)O2)cc1F` [EMTRICITABINE], for which the CC50 at 72 h in data set [1] amounted to 845 µM; in data set [3], 765 µM. Besides, the EC50 with Hepatitis B virus [2] came out at 0.1 µM.
For `O=c1nc(NO)c(F)cn1[C@@H]1CS[C@H](CO)O1`, in that order: 770 µM, 855 µM and 5 µM.
In the same order, the values of `Cc1cn([C@H]2C[C@H](O)[C@@H](CO)O2)c(=O)[nH]c1=O` [DOXRIBTIMINE] are 1760 µM, 2100 µM and 0.3 µM.
In the case of `Cc1cn([C@@H]2C[C@@H](F)[C@H](CO)O2)c(=O)nc1N`, the results for the CC50 at 72 h in data set [1] and in [3] were 1650 µM and 1800 µM, respectively. The EC50 with Hepatitis B virus [2] is over 50 µM.
In the same order, the values of `O=c1nc(NO)c(F)cn1[C@@H]1C[C@@H](O)[C@H](CO)O1` are 1370 µM, 920 µM and 4.5 µM.
In turn, `Cc1cn([C@@H]2CC[C@H](COP(=O)(O)OP(=O)(O)OP(=O)(O)O)O2)c(=O)nc1N` had an IC50 in [4] of 6.5 µM.
`Cc1cn([C@@H]2C=C[C@H](COP(=O)(O)OP(=O)(O)OP(=O)(O)O)O2)c(=O)nc1N` yielded an IC50 in data set [4] of 6.2 µM.
Turning to `Cc1cn([C@@H]2C=C[C@H](CO)O2)c(=O)nc1N`, the CC50 at 72 h came to 600 µM in data set [1] and 1400 µM in [3]. Besides, in the data set on Hepatitis B virus [2], the EC50 was over 50 µM.
